Experimental data from ChEMBL document CHEMBL1806374, “Synthesis, characterization and cytotoxicity of some novel 1,3-disubstituted-2,3-dihydro-2-iminobenzimidazoles” (Eur J Med Chem, 2011).

Tests used:
MDA-MB-231 [1] = assay: Cytotoxicity against human MDA-MB-231 cells after 24 hrs by MTS assay; type: functional, cell-based; settings: MDA-MB-231, 24 h
Method in brief: (§1)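 Cells were seeded at 2 × 10⁴ per well. After 24 h the monolayers were washed and overlaid with medium containing compound, from a 0.5 mg/ml DMSO stock diluted 1:10 to 1:10 000. Untreated medium served as control. After 24 h, MTS was added for 2 h at 37 °C in 5% CO2, and A490 was read. Viability was expressed as % of control, averaged over three independent assays, and IC50/EC50 were taken from the plotted curves.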

HT-29 [2] = assay: Antiproliferative activity against human HT-29 cells after 24 hrs by MTS assay; type: functional, cell-based; settings: HT-29, 24 h; method in brief: as §1
[3] = Antiproliferative activity against at human Splenocytes after 24 hrs by MTS assay; type: cell-based; settings: Splenocyte; method in brief: as §1
HT-29 [4] = assay: Cytotoxicity against human HT-29 cells after 24 hrs by MTS assay; type: functional, cell-based; settings: HT-29, 24 h; method in brief: as §1
MDA-MB-231 [5] = assay: Antiproliferative activity against human MDA-MB-231 cells after 24 hrs by MTS assay; type: functional, cell-based; settings: MDA-MB-231, 24 h; method in brief: as §1
[6] = Cytotoxicity against human Splenocytes after 24 hrs by MTS assay; type: cell-based; settings: Splenocyte; method in brief: as §1

Compound	EC50 (HT-29 [2])	EC50 (MDA-MB-231 [5])	IC50 (MDA-MB-231 [1])	EC50 [3]	IC50 (HT-29 [4])	IC50 [6]
CCOC(=O)Cn1c(=N)n(CC(=O)OCC)c2ccccc21	2.37 nM		1.15 nM	14.3 nM		
N=c1n(CC(=O)NCCCN)c2ccccc2n1CC(=O)NCCCN			0.123 nM	0.05 nM	0.56 nM	
N=c1n(CC(=O)NCc2ccccc2)c2ccccc2n1CC(=O)NCc1ccccc1	0.205 nM		1.65 nM	7.74 nM		
N=c1n(CC(=O)N/N=C/c2ccc(F)cc2)c2ccccc2n1CC(=O)N/N=C/c1ccc(F)cc1	4.3 nM			16.9 nM		

Continued, in another order:

EC50 (HT-29 [2])	EC50 (MDA-MB-231 [5])	Compound	IC50 (MDA-MB-231 [1])	EC50 [3]	IC50 (HT-29 [4])	IC50 [6]
	1.39 nM	N=c1n(CCCc2ccccc2)c2ccccc2n1CCCc1ccccc1		14.1 nM	9.26 nM	
5.68 nM	2.02 nM	CCOC(=O)C(C)N1C2=NC(=O)C(C)N2c2ccccc21 (stereo not drawn)		0.542 nM		
	1.59 nM	CN1CCN(C(=O)Cn2c(=N)n(CC(=O)N3CCN(C)CC3)c3ccccc32)CC1			0.013 nM	1.38 nM
3.51 nM	0.002 nM	N=c1n(CC(=O)N/N=C/c2cccc(F)c2)c2ccccc2n1CC(=O)N/N=C/c1cccc(F)c1		11 nM		
